Screens deposited in PubChem by several laboratories.
Compounds with a hit are over-represented: about 4% of the library has one in this group of screens.
KCNQ1 inh – blocks the human KCNQ1 potassium channel; CHO-K1 KCNQ1, FluxOR thallium flux fluorescence; active compounds read high; AID 2642; B-score at 10 µM; 310,000 tested, 1.3% active;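 active = compounds whose thallium flux B-score, printed positive for inhibition, exceeds three library SD while starting fluorescence stays within three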;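 also: channel opened by potassium depolarization with thallium stimulus after 20 min compound exposure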
PHOSPHO1 inh – PHOSPHO1 (human) inhibition | Q8TCT1 | recombinant PHOSPHO1, absorbance phosphatase assay | inhibition, % at 13.3 µM | 290,000 tested, 1.1% active | AID 1565; in the data active = inhibition above about 60%
Target sequence (Q8TCT1 whole entry, looked up): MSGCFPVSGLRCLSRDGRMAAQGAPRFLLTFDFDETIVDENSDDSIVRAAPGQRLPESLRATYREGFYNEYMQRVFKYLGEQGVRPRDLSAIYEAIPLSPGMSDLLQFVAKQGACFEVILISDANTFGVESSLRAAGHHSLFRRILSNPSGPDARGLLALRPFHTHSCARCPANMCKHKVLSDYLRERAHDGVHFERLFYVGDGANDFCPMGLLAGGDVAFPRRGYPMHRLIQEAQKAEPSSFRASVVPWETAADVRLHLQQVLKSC
KCNQ1 act – potentiators or activators of human KCNQ1 potassium channel | P51787 | CHO-K1 KCNQ1, thallium flux FluxOR fluorescence; active compounds read high | 310,000 tested, 0.35% active | B-score at 10 µM;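 active = fluorescence ratio B-score, a plate-corrected score, at least three library SD, with initial intensity B-score within 5 SD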
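Assay system: CHO-K1 cells stably expressing KCNQ1; Medium: assay buffer with matched DMSO; Also added: K+/Tl+ depolarizing stimulus; Dosing: single dose; Timing: dye 90 min, compound 20 min, room temperature; Measured by: kinetic FluxOR thallium fluorescence, 10-s 1-Hz baseline, 110-s post-stimulus read; Read-out: peak-minus-minimum fluorescence over initial fluorescence, negative-control normalized, B-scored.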
KCNK9 block – inhibitors of human KCNK9 two-pore domain potassium channel; Q9NPC2; HEK293 KCNK9, FluxOR thallium flux fluorescence; active compounds read low; B-score at 10 µM; 310,000 tested, 1.2% active;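 active = ratio B-score over 3 SD below the library mean, with starting fluorescence within 5 SD of its mean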;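 also: negative B-score means less thallium flux so channel inhibition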
hERG rescue – hERG (human) protection from proarrhythmic block; CHO-hERG, FluxOR thallium flux, dofetilide IC70 present; activation (rescue from dofetilide block), less the hit threshold, % at 10 µM; 310,000 tested, 0.51% active; AID 1511;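 active = activation above the mean of controls blocked by dofetilide plus 5 SD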;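 also: thallium influx through hERG after potassium depolarization seen as dye fluorescence rise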
KCNK3 block – human KCNK3 channel inhibition, primary screen | O14649 | CHO-KCNK3 thallium flux, FluxOR fluorescence; active compounds read low | B-score at 10 µM | 340,000 tested, 0.84% active | AID 602410;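 active = B-score under library mean minus 4 SD, starting fluorescence ratio at most library mean plus 5 SD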;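 also: more negative B-score means stronger inhibition of thallium flux through KCNK3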
Target sequence (O14649 whole entry, looked up): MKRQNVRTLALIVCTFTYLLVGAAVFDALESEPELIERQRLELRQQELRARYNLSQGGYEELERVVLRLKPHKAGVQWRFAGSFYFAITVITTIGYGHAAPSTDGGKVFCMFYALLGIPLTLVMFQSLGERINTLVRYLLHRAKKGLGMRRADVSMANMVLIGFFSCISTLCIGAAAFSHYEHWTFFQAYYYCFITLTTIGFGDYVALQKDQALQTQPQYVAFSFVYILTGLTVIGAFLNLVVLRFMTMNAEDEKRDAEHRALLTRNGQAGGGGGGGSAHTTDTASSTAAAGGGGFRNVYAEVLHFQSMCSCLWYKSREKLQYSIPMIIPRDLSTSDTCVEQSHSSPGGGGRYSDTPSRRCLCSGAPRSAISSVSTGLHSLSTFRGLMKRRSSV
KCNQ1 block val – human KCNQ1 channel inhibition, validation assay. shares compounds with KCNQ1 inh. KCNQ1 cell line, FluxOR thallium flux fluorescence. inhibition, % at 10 µM. 1,600 tested, 93% active. AID 588353;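 active = primary screen active, with duplicate mean exceeding buffer control mean plus 3 SD of buffer wells, cut at about 28% in these data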;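 also: 0% = buffer control ratio and 100% = XE991 inhibitor control ratio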
CHO Tl flux – counter-screen for KCNQ1 inhibitors: effect in parental CHO cells; fluorescence ratio (Tl flux) at 10 µM; AID 588366; parental CHO-K1, FluxOR thallium flux fluorescence ratio; active compounds read low; zero means no signal rise above baseline; 1,600 tested, 21% active; shares compounds with KCNQ1 inh;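 active = mean of duplicate thallium-flux fluorescence ratios in parental host cells more than 5 SD below the buffer control mean, cut at about 0.38 in these data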;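 also: ratio is peak minus minimum fluorescence divided by baseline fluorescence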
KCNQ1 ephys val – human KCNQ1 inhibition validated by electrophysiology. shares compounds with KCNQ1 inh. KCNQ1-CHO cells, automated patch clamp current. AID 624120. calls only at 10 µM. 490 tested, 20% active;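 active = KCNQ1 current drop exceeding 3 SD of negative control wells, seen in both duplicate runs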;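 also: steady state current during a 2 s step from -80 to +40 mV; negative values mean current inhibition and positive values mean potentiation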
KCNQ2 spec – rat KCNQ2 inhibition in KCNQ1 inhibitor specificity screen | shares compounds with KCNQ1 inh | KCNQ2 cells, FluxOR thallium flux fluorescence | inhibition, % at 10 µM | 1,600 tested, 71% active | AID 651746;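 active = mean percent inhibition of the KCNQ2 thallium signal more than 5 SD above the buffer-only control wells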;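 also: KCNQ2 expressed in CHO cells; 0% = buffer control wells and 100% = XE-991 inhibitor control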
KCNQ1 KCNE1 spec – human KCNQ1/KCNE1 inhibition in KCNQ1 specificity screen; KCNQ1/KCNE1 cells, FluxOR thallium flux fluorescence; 1,600 tested, 77% active; shares compounds with KCNQ1 inh; inhibition, % at 10 µM;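 active = mean percent inhibition of duplicate wells above the buffer-only control mean plus 3 SD of those controls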;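 also: 0% = buffer only wells and 100% = XE-991 inhibitor control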
* hit, by the source's call; i = inactive; x = no result given; + = active, no number.

SMILES | KCNQ1 inh | PHOSPHO1 inh | KCNQ1 act | KCNK9 block | hERG rescue | KCNK3 block | KCNQ1 block val | CHO Tl flux | KCNQ2 spec | KCNQ1 KCNE1 spec | others
Fc1cccc(NC(=S)NCCc2ccccc2)c1 | 7* | -5 | i | i | -9 | i | 52* | 0.56 | 62%* | i
CC1CCCC(C)N1C(=O)C1CC(c2ccc(F)cc2)=NO1 (stereo unspecified) | i | 44 | i | i | -8 | i | x | x | x | x
CC(c1ccccc1)N1C(=O)c2ccc(C(=O)Nc3ccc(Br)cc3C(=O)O)cc2C1=O (stereo unspecified) | 12* | -31 | i | i | -26 | i | 108* | 0.42 | i | 132%* | KCNQ1 ephys val=i
CC(C)(C)NC(=O)C(=O)N/N=C/c1ccc(Br)cc1 | i | 38 | i | i | -1 | i | x | x | x | x
COc1ccc(NS(=O)(=O)c2cc(NC(=O)C3CCCO3)ccc2N2CCCCC2)cc1 (stereo unspecified) | i | -24 | i | i | -6 | i | x | x | x | x
CCC1CCCCN1C(=O)CCCOc1ccccc1 (stereo unspecified) | i | 7 | i | i | -10 | i | x | x | x | x
O=C(Nc1ccc(Br)cc1)c1cccc(S(=O)(=O)Nc2cnc3ccccc3c2)c1 | 6* | 6 | i | i | -10 | i | 139* | 0.43 | i | 58%*
O=C1C(=O)N(CC2CCCO2)C(c2ccco2)/C1=C(/O)c1ccc(F)cc1 (stereo unspecified) | i | 8 | i | i | -3 | i | x | x | x | x
O=C(CCN1CCc2ccccc2C1)c1ccc2c(c1)OCCO2 | 7* | -1 | i | i | -24 | i | 44* | 0.38* | 70%* | 83%*
CC[C@H](CO)Nc1nc(Nc2cccc(Cl)c2)c2ncn(C(C)C)c2n1 | i | 31 | i | i | -11 | i | x | x | x | x
O=C(Nc1cccnc1)Nc1ccc(F)c(Cl)c1 | 6* | -17 | i | i | -19 | i | 0 | 0.56 | i | i
COC(=O)CN1C(=O)[C@H]2[C@@H](C3CC3)N3C(=O)CN(CCO)C(=O)[C@@]3(Cc3ccccc3)[C@H]2C1=O | i | 15 | i | i | -13 | i | x | x | x | x
O=C1C=C(NC(=O)Nc2ccc(Cl)c(Cl)c2)CCC1 | 13* | -146 | i | i | -18 | i | 39* | 0.51 | i | i
Cc1cc(C(=O)CSc2nnc(Cc3ccccc3)o2)c(C)n1Cc1ccc2c(c1)OCO2 | i | 10 | i | i | -12 | i | x | x | x | x
Fc1ccc(F)c(NC(=S)NCCc2ccccc2)c1 | 7* | 17 | i | i | -5 | i | 53* | 0.56 | 81%* | 71%*
COc1ccc(N(CC(=O)Nc2ccccc2OC)S(=O)(=O)c2ccccc2)cc1Cl | 7* | -8 | i | i | -4 | i | 74* | 0.39 | 92%* | 102%*
COc1cccc(COC(=O)c2c(C)nn(-c3ccccc3)c2Cl)c1OC | 7* | 15 | i | i | -9 | i | 114* | 0.42 | 116%* | 99%* | KCNQ1 ephys val=i
O=C(c1ccc(-c2ccccc2Cl)o1)N1CCN(c2ccccc2O)CC1 | 8* | x | i | i | -20 | i | + | 0.39 | i | i | KCNQ1 ephys val=i
Cc1ccccc1OCCCCc1c(C)n[nH]c1C | 7* | 5 | i | i | -12 | i | 109* | 0.44 | 97%* | 80%* | KCNQ1 ephys val=i
Cc1cc(OCC(=O)Nc2ccncc2)ccc1Br | 13* | 12 | i | i | -14 | i | 72* | 0.54 | i | i
Cc1cccc(NC(=O)c2cc3n(n2)C(C(F)(F)F)CC(c2ccc4c(c2)OCO4)N3)c1 (stereo unspecified) | 8* | -7 | i | i | -12 | i | 126* | 0.4 | 104%* | 94%* | KCNQ1 ephys val=i
Cc1cccc(C(=O)OC(C)C(=O)Nc2ccc(S(=O)(=O)N3CCCC3)cc2)c1O (stereo unspecified) | 10* | x | i | i | -18 | i | 136* | 0.38* | 117%* | 178%*
CC(Sc1nnc2ccccn12)C(=O)N1CCc2ccccc2C1 (stereo unspecified) | i | 11 | i | i | -9 | i | x | x | x | x
O=c1[nH]c(N/N=C\c2ccc3c(c2)OCO3)nc2ccccc12 | i | 37 | i | i | -6 | i | x | x | x | x
COc1cccc(-c2csc(N3CCN(C(=O)NC45CC6CC(CC(C6)C4)C5)CC3)n2)c1 | 8* | -18 | i | i | -11 | i | 102* | 0.43 | 106%* | 136%*
SMILES | KCNQ1 inh | PHOSPHO1 inh | KCNQ1 act | KCNK9 block | hERG rescue | KCNK3 block | KCNQ1 block val | CHO Tl flux | KCNQ2 spec | KCNQ1 KCNE1 spec | others
COc1ccc(C)cc1NC(=O)CCNS(=O)(=O)c1ccc2c(c1)CC(C)N2C(C)=O (stereo unspecified) | i | 22 | i | i | -12 | i | x | x | x | x
Nc1nnc(SCCN2C(=O)c3ccccc3C2=O)s1 | i | 1 | i | i | -9 | i | x | x | x | x
CC1CCN(CC(O)COCCC23CC4CC(CC(C4)C2)C3)CC1 (stereo unspecified) | 7* | 9 | i | i | -9 | i | 72* | 0.38* | 79%* | 76%*
O=C(Nc1ccc(OC(F)(F)F)cc1)Oc1ccccc1N1CCCCC1 | 9* | 18 | i | i | -19 | i | 82* | 0.48 | i | 40%*
CCn1c(=O)c(CCC(=O)N2CCN(c3ccccn3)CC2)c(C)c2c(C)nn(-c3ccccc3)c21 | 7* | 13 | i | i | -10 | i | 48* | 0.44 | 93%* | 80%*
COc1ccc(NC(C)C(=O)Nc2ccc(C(C)(C)C)cc2)cc1Cl (stereo unspecified) | 7* | 3 | i | i | -4 | i | 146* | 0.39 | 92%* | 167%* | KCNQ1 ephys val=i
O=c1[nH]c2ccc(Cl)cc2c(-c2ccccc2)c1N1CCN(CCO)CC1 | i | 22 | i | i | -15 | i | x | x | x | x
O=C(CCN1CCCC1Cc1ccccc1)c1ccc2c(c1)OCCO2 (stereo unspecified) | 7* | 21 | i | i | -11 | i | 82* | 0.42 | 78%* | 100%*
COc1ccc(C(=O)CC(=O)C(=O)Nc2ccc(OC)c(Cl)c2)cc1 | 15* | 18 | i | -6.7* | -24 | i | 0 | 0.61 | i | i
